{"source": "ChEMBL document CHEMBL1125489", "about": "“Antitumor agents. 134. New shiraiachrome-A- and calphostin-C-related perylene derivatives as cytotoxic and antiviral agents and inhibitors of protein kinase C” (1992)", "key": {"[1]": {"target": "T1, Protein kinase C (PKC) (Homo sapiens) (UniProt O94806+P41743+P17252+P05129+Q05655+P05771+Q05513+Q02156+P24723+Q15139+Q04759)", "assay": "Inhibition of protein kinase C(PKC)", "format": "protein assay", "how_it_was_run": "(§1)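 Compound added in DMSO, with DMSO-only controls. Reaction started with PKC (1 μg/mL) and stopped with ice-cold TCA plus BSA. Precipitate collected on GF/C filters and counted by β scintillation.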"}, "A549 [2]": {"system": "A549", "assay": "Cytotoxic concentration against A-549 tumor cells.", "format": "functional", "settings": "Homo sapiens, read-out: ED50 (the source's name)", "how_it_was_run": "(§2)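 Tumor cells exposed 3 days to drug at 0.1, 1 and 10 μg/mL. ED50 is the concentration giving 50% reduction in cell number, estimated from the degree of inhibition at these three concentrations.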"}, "HCT-8": {"system": "HCT-8", "assay": "Cytotoxic concentration against HCT-8 tumor cells.", "format": "functional", "settings": "Homo sapiens, read-out: ED50 (the source's name)", "how_it_was_run": "as §2"}, "P388": {"system": "P388", "assay": "Cytotoxic concentration against P388 tumor cells.", "format": "functional", "settings": "Mus musculus, read-out: ED50 (the source's name)", "how_it_was_run": "as §2"}, "[3]": {"assay": "Cytotoxic concentration against RPMI-7951 tumor cells.", "format": "functional", "settings": "Homo sapiens, read-out: ED50 (the source's name)", "how_it_was_run": "as §2"}, "[4]": {"assay": "Cytotoxic concentration against TE-671 tumor cells.", "format": "functional", "settings": "Homo sapiens, read-out: ED50 (the source's name)", "how_it_was_run": "as §2"}, "Vero [5]": {"system": "Vero", "assay": "Antiviral activity against HSV-1 in vero cells", "format": "functional", "settings": "Chlorocebus sabaeus, read-out: ED50", "how_it_was_run": "(§3)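 Confluent Vero cells infected at 3 PFU/cell with HSV-1 (Kos) or HSV-2 (333) in RPMI-1640 with 2% FCS. Drugs added during inoculation as two-fold serial dilutions (final 100, 50, 25, 12.5 μg/mL). Cytopathic effect scored by microscopy after 24 h.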"}, "Vero [6]": {"system": "Vero", "assay": "Antiviral activity against HSV-2 in vero cells", "format": "functional", "settings": "Chlorocebus sabaeus, read-out: ED50", "how_it_was_run": "as §3"}, "KB 3-1": {"system": "KB 3-1", "assay": "Cytotoxic concentration against KB tumor cells.", "format": "functional", "settings": "Homo sapiens, KB 3-1, read-out: ED50", "how_it_was_run": "as §2"}, "[7]": {"target": "T1, Protein kinase C (PKC) (Homo sapiens)", "assay": "Inhibition of protein kinase C(PKC), maximal conc 40 uM", "format": "protein assay", "how_it_was_run": "as §1"}, "[8]": {"target": "Protein kinase C, PKC; classical/novel (Homo sapiens) (UniProt O94806+P17252+P05129+Q05655+P05771+Q02156+P24723+Q15139+Q04759)", "assay": "Inhibition of protein kinase C(PKC), inhibition of phorbol binding by 80-100% at 38 uM", "format": "protein assay"}, "A549 [9]": {"system": "A549", "assay": "Cytotoxic concentration against A-549 tumor cells; Inactive at 10 ug/mL.", "format": "functional, cell-based", "settings": "Homo sapiens", "how_it_was_run": "as §2"}}, "note": "Several values for one entry are separate records, joined by “and”; a condition that tells them apart may be missing. Equal entries are not always repeated. Activity calls are given as the source filed them. No cut-off for these calls is given here."}
{"molecule": "O=c1cc(O)c2c3c(O)cc(O)c4c(=O)cc(O)c(c5c(O)cc(O)c1c52)c43", "values": [{"measurement": "PKC", "setting": "[1]", "result": "> 218", "unit": "µM"}]}
{"molecule": "CC(=O)Oc1cc2c3cc(OC(C)=O)c(OC(C)=O)c4cccc(c5cccc(c1OC(C)=O)c52)c43", "values": [{"measurement": "EC50", "setting": "A549 [2]", "result": 5410, "unit": "µg/mL"}, {"measurement": "EC50", "setting": "HCT-8", "result": 4160, "unit": "µg/mL"}, {"measurement": "EC50", "setting": "P388", "result": 640, "unit": "µg/mL"}, {"measurement": "EC50", "setting": "[3]", "result": 50, "unit": "µg/mL"}, {"measurement": "EC50", "setting": "[4]", "result": 610, "unit": "µg/mL"}, {"measurement": "PKC", "setting": "[1]", "result": "> 218", "unit": "µM"}]}
{"molecule": "CC(=O)Oc1cc(O)c2c(=O)cc(OC(C)=O)c3c4c(OC(C)=O)cc(=O)c5c(O)cc(OC(C)=O)c(c1c23)c54", "values": [{"measurement": "PKC", "setting": "[1]", "result": "> 218", "unit": "µM"}]}
{"molecule": "COc1c2c3c4c(c(OC)c(=O)c5c(O)cc(OC)c(c6c(OC)cc(O)c(c1=O)c63)c54)[C@@H](C(C)=O)[C@@](C)(O)C2", "note": "(stereo in doubt; 2) [HYPOCRELLIN A]", "values": [{"measurement": "EC50", "setting": "P388", "result": 390, "unit": "µg/mL"}, {"measurement": "EC50", "setting": "Vero [5]", "result": 5, "unit": "µg/mL"}, {"measurement": "EC50", "setting": "Vero [6]", "result": 5, "unit": "µg/mL"}]}
{"molecule": "CC(=O)Oc1cc2c3cc(OC(C)=O)c(=O)c4cccc(c5cccc(c1=O)c52)c43", "values": [{"measurement": "EC50", "setting": "A549 [2]", "result": 3840, "unit": "µg/mL"}, {"measurement": "EC50", "setting": "HCT-8", "result": 560, "unit": "µg/mL"}, {"measurement": "EC50", "setting": "KB 3-1", "result": 0.54, "unit": "µg/mL"}, {"measurement": "EC50", "setting": "P388", "result": 360, "unit": "µg/mL"}, {"measurement": "EC50", "setting": "[3]", "result": 50, "unit": "µg/mL"}, {"measurement": "EC50", "setting": "[4]", "result": 680, "unit": "µg/mL"}, {"measurement": "PKC", "setting": "[1]", "result": 82, "unit": "µM"}]}
{"molecule": "O=c1cc(S(=O)(=O)[O-])c2c3c(S(=O)(=O)[O-])cc(O)c4c(=O)cc(S(=O)(=O)[O-])c(c5c(S(=O)(=O)[O-])cc(O)c1c52)c43.[Na+].[Na+].[Na+].[Na+]", "values": [{"measurement": "EC50", "setting": "Vero [5]", "result": 2, "unit": "µg/mL"}, {"measurement": "EC50", "setting": "Vero [6]", "result": 10, "unit": "µg/mL"}, {"measurement": "PKC", "setting": "[1]", "result": "200 µM and > 218 µM"}]}
{"molecule": "O=C(/C=C/c1ccccc1)Oc1cc2c3cc(OC(=O)/C=C/c4ccccc4)c(=O)c4cccc(c5cccc(c1=O)c52)c43", "values": [{"measurement": "EC50", "setting": "KB 3-1", "result": 5.5, "unit": "µg/mL"}, {"measurement": "EC50", "setting": "[3]", "result": 5.5, "unit": "µg/mL"}, {"measurement": "PKC", "setting": "[7]", "result": "> 40", "unit": "µM"}]}
{"molecule": "N=c1cc2c3cc(N)c(O)c4c(O)ccc(c5ccc(O)c(c1=O)c52)c43", "values": [{"measurement": "PKC", "setting": "[1]", "result": 95, "unit": "µM"}]}
{"molecule": "COc1c2c3c4c(c(OC)c(=O)c5c(O)cc(OC)c(c6c(OC)cc(O)c(c1=O)c63)c54)[C@@H](C(C)=O)[C@@](C)(O)C2", "note": "(stereo in doubt; 1)", "values": [{"measurement": "PKC", "setting": "[8]", "result": 44, "unit": "µM"}]}
{"molecule": "CC(=O)Oc1ccc2c3ccc(OC(C)=O)c4c(=O)cc(OC(C)=O)c(c5c(OC(C)=O)cc(=O)c1c25)c43", "values": [{"measurement": "PKC", "setting": "[1]", "result": "> 218", "unit": "µM"}]}
{"molecule": "O=c1ccc2c3ccc(=O)c4cccc(c5cccc1c52)c43", "values": [{"measurement": "ED50", "setting": "A549 [9]", "result": "inactive"}, {"measurement": "EC50", "setting": "P388", "result": 4350, "unit": "µg/mL"}, {"measurement": "EC50", "setting": "[3]", "result": 8.9, "unit": "µg/mL"}, {"measurement": "EC50", "setting": "[4]", "result": 5210, "unit": "µg/mL"}, {"measurement": "PKC", "setting": "[1]", "result": "> 218", "unit": "µM"}]}
{"molecule": "CC(=O)/N=c1\\ccc2c3ccc(NC(C)=O)c4c(=O)c(OC(C)=O)cc(c5cc(OC(C)=O)c(O)c1c25)c43", "values": [{"measurement": "PKC", "setting": "[1]", "result": 89, "unit": "µM"}]}
{"molecule": "N=c1cc2c3cc(N)c(O)c4cccc(c5cccc(c1=O)c52)c43", "values": [{"measurement": "PKC", "setting": "[1]", "result": "> 218", "unit": "µM"}]}
{"molecule": "O=c1cc2c3cc(O)c(O)c4cccc(c5cccc(c1=O)c52)c43", "values": [{"measurement": "PKC", "setting": "[8]", "result": 14, "unit": "µM"}]}
{"molecule": "COc1cc(C(=O)Oc2cc3c4cc(OC(=O)c5cc(OC)c(OC)c(OC)c5)c(=O)c5cccc(c6cccc(c2=O)c63)c54)cc(OC)c1OC", "values": [{"measurement": "PKC", "setting": "[7]", "result": "> 40", "unit": "µM"}]}
{"molecule": "COc1cc(C(=O)Oc2cc3c4cc(OC(=O)c5cc(OC)c(O)c(OC)c5)c(=O)c5cccc(c6cccc(c2=O)c63)c54)cc(OC)c1O", "values": [{"measurement": "PKC", "setting": "[7]", "result": "> 40", "unit": "µM"}]}
{"molecule": "CCCCCCCCCCCCCCCCCC(=O)Oc1cc2c3cc(OC(=O)CCCCCCCCCCCCCCCCC)c(=O)c4cccc(c5cccc(c1=O)c52)c43", "values": [{"measurement": "EC50", "setting": "KB 3-1", "result": 5.57, "unit": "µg/mL"}, {"measurement": "PKC", "setting": "[7]", "result": "> 40", "unit": "µM"}]}
{"molecule": "COc1cc(O)c2c(=O)cc(OC)c3c4c(OC)cc(=O)c5c(O)cc(OC)c(c1c23)c54", "values": [{"measurement": "EC50", "setting": "Vero [5]", "result": 3, "unit": "µg/mL"}, {"measurement": "EC50", "setting": "Vero [6]", "result": 15, "unit": "µg/mL"}, {"measurement": "PKC", "setting": "[1]", "result": "> 218", "unit": "µM"}]}
{"molecule": "O=c1ccc2c3ccc(O)c4c(=O)ccc(c5ccc(O)c1c52)c43", "values": [{"measurement": "PKC", "setting": "[1]", "result": "> 218", "unit": "µM"}]}
